The source of these data is ChEMBL document CHEMBL1938309, “Stereochemical diversity of AI-2 analogs modulates quorum sensing in Vibrio harveyi and Escherichia coli” (Bioorg Med Chem, 2012).

One data set concerns Vibrio harveyi. The experiment in a line: Growth inhibition of Vibrio harveyi MM32 at 0.1 mM after 5 hrs. Conditions: in vivo, 100 µM. The data set is classed as organism-based.
In data set [1] the test system is Escherichia coli. Description: Agonist activity at LsrB receptor in LsrF-, LsrG-, luxS-deficient Escherichia coli KX1446 assessed as induction of lsr gene expression at 150 uM after 4.5 to 5 hrs by LacZ reporter gene assay. The class given is functional. In short, it runs like this:
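E. coli KX1446 carrying lsr-lacZ fusion grown in LB; analog diluted from 2 mM stock in 0.01 M H2SO4, final 150 μM, no DPD added. Acid-water and AI-2 controls per series; triplicate independent cultures.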
On the technique in general: In a reporter assay the amount or activity of a reporter protein is the signal.

Data set [2] has as its target T1, Autoinducer 2-binding periplasmic protein LuxP (Vibrio harveyi, UniProt P54300). Description: (§1) Binding affinity to Vibrio harveyi CFP/YFP-tagged LuxP receptor assessed as decrease in FRET ratio. In short, it runs like this:
(§2)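 Purified CFP-LuxP-YFP chimera, 12.5 µg ml⁻¹, in 25 mM sodium phosphate pH 8, 35 mM NaCl, 1 mM borate; serially diluted compounds (in 0.01 M H2SO4 water), 2.5 µl into 280 µl reaction. FRET ratio 527/485 nm; lower ratio indicates binding. EC50 from dose series; standard deviations shown.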

For data set [3], the target named is Autoinducer 2-binding periplasmic protein LuxP (Vibrio harveyi) (UniProt P54300). The data set is described as §1. In short, it runs like this: as §2
Data set [4] deals with T1, Autoinducer 2-binding periplasmic protein LuxP. The experiment in a line: Agonist activity at Vibrio harveyi MM32 LuxP receptor assessed as induction of bioluminescence after 5 hrs 30 mins. The data set is classed as functional. In short, it runs like this:
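MM32 reporter grown in AB medium; compounds serially diluted in 0.01 M H2SO4 water, without added DPD. Light counted as cpm after 5 h 30 min at 30 °C. EC50 from four-parameter sigmoidal fit by non-linear least squares; error bars are standard deviations.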

For data set [5] the target is unchanged. Description: Agonist activity at Vibrio harveyi LuxP receptor. The class given is functional.
A short description of data set [6]: Inhibition of […]-deficient Salmonella Typhimurium Met844 Quorum sensing system by lacZ reporter gene assay. The arrangement: species or system Salmonella enterica subsp. enterica serovar Typhimurium.
The subject of data set [7] is Escherichia coli. Description: Agonist activity at LsrB receptor in LsrF-, LsrG-, luxS-deficient Escherichia coli KX1446 assessed as increase in receptor agonist DPD-induced lsr gene expression at 150 uM after 4.5 to 5 hrs by LacZ reporter gene assay. The class given is functional. In short, it runs like this: (§3)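 E. coli lsr-lacZ reporter KX1446 in LB with overnight culture aliquot; analogs at final 15 or 150 μM added from 2 mM stocks in 0.01 M H2SO4, with 20 µM DPD present. Acid-water and AI-2 controls.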

For data set [8], the target named is T1, Autoinducer 2-binding periplasmic protein LuxP. The experiment in a line: Antagonist activity at Vibrio harveyi MM32 LuxP receptor assessed as decrease in receptor agonist DPD-induced bioluminescence after 5 hrs 30 mins. The data set is classed as functional. In short, it runs like this:
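V. harveyi MM32 in AB medium with 0.1 μM DPD plus serial dilutions of test compound (in 0.01 M H2SO4 water). Luminescence read as cpm after 5 h 30 min at 30 °C; IC50 by four-parameter sigmoidal non-linear least-squares fitting.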

The test system of data set [9] is Escherichia coli. Description: Agonist activity at LsrB receptor in LsrF-, LsrG-, luxS-deficient Escherichia coli KX1446 assessed as increase in receptor agonist DPD-induced lsr gene expression at 15 uM after 4.5 to 5 hrs by LacZ reporter gene assay. The data set is classed as functional. In short, it runs like this:
as §3

Calls of active or inactive are those of the source. No cut-off for these calls is given here.

Chain of Autoinducer 2-binding periplasmic protein LuxP (Vibrio harveyi) (P54300 whole entry): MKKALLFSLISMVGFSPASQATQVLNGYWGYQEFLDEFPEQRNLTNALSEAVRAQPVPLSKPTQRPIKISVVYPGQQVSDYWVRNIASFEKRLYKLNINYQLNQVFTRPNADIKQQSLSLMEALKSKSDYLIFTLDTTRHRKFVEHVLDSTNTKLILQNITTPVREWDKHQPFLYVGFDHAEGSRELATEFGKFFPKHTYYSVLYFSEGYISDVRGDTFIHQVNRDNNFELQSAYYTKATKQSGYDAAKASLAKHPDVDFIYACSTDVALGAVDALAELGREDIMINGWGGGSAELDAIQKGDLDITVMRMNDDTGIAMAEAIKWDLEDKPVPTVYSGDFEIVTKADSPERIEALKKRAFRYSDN
T1 sequence (P54300 whole entry): as above

Usually EC50 stands for the concentration needed to bring the measured effect to its halfway point. Consider `CC(=O)C(=O)[C@H](O)[C@H](C)O`, for which the “growth inhibition (GI)” value with Vibrio harveyi is “Toxic”. Further, the result in the data set on Escherichia coli [1] was inactive. In addition, the EC50 in [2] was found to be 10 µM; in data set [4], 26.5 µM. Besides, in data set [3], the Activity entry is “Dose-dependent effect”.

For the molecule `CC(=O)C(=O)[C@H](O)CO`, the EC50 in data set [5] came to 30 µM.

Regarding `CC(=O)C(=O)[C@@H](O)CO`, the “growth inhibition (GI)” value in the data set on Vibrio harveyi was “Toxic”. For the same molecule, the EC50 in [2] amounted to 0.032 µM; in data set [4] it was 0.076 µM.

For `CC(=O)C(=O)[C@@H](O)[C@@H](C)O` (single isomer, unassigned), the “growth inhibition (GI)” value with Vibrio harveyi is given as “Toxic”. Further, the outcome in the data set on Escherichia coli [1] was inactive. For the same molecule, the 50% effective concentration (EC50) in [2] stood at 0.14 µM; in data set [4], 0.65 µM. Further, the Activity entry in [3] was “Dose-dependent effect”.

One may read the IC50 as the concentration needed to halve the response being measured. In turn, `CCCCCC(=O)C(=O)[C@@H](O)CO` came in with a concentration for half-maximal inhibition (IC50) in data set [6] of 5 µM.

For `CC(=O)C(=O)[C@@H](O)[C@H](C)O`, the result in the data set with Escherichia coli [7] and with Escherichia coli [9] was Active. For the same molecule, the “growth inhibition (GI)” value with Vibrio harveyi is “Toxic”. Besides, the IC50 in data set [8] was 57.5 µM. For the same molecule, in the data set on Escherichia coli [1], the outcome was inactive. For the same molecule, the concentration for a half-maximal effect (EC50) in data set [2] came out at 1.87 µM; in data set [4], 6.21 µM. Further, the Activity entry in data set [3] is “Dose-dependent effect”.

In the case of `CC(=O)C(=O)[C@H](O)[C@@H](C)O`, the outcome with Escherichia coli [7], in the data set on Escherichia coli [1] and with Escherichia coli [9] was inactive. The “growth inhibition (GI)” value in the data set with Vibrio harveyi is “Toxic”. The half-inhibitory concentration (IC50) in data set [8] is 160 µM. In addition, the concentration giving a half-maximal response (EC50) is 11.6 µM in [2] and 19.5 µM in [4]. Further, in data set [3], the Activity result is “Dose-dependent effect”.

On to `O=C(C(=O)C(F)(F)F)[C@@H](O)CO`, for which it took 30 µM to reach a half-maximal effect in data set [5] (EC50).
